Laboratory results taken from ChEMBL document CHEMBL1629612, “Characterization and sequence analysis of extended-spectrum-{beta}-lactamase-encoding genes from Escherichia coli, Klebsiella pneumoniae, and Proteus mirabilis isolates collected during tigecycline phase 3 clinical trials” (2009).
Converted amounts (≈) assume the structure as drawn.

Assays:
Type in all cases: functional
Klebsiella pneumoniae [1] = test: Antimicrobial activity against Klebsiella pneumoniae expressing beta-lactamase CTX by Etest based on multiple determinants
Method in brief: (§1)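 Clinical isolates from tigecycline phase 3 trials were received as frozen primary cultures. Repeat isolates from one patient were riboprinted, and only the first of identical strains was kept. β-lactamase genes were assigned by PCR against control strains, plus isoelectric focusing. ESBL confirmation used Etest ESBL strips carrying ceftazidime or cefotaxime with clavulanic acid, read per the manufacturer's instructions.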

Escherichia coli [2] = test: Antimicrobial activity against Escherichia coli expressing beta-lactamase CTX by Etest based on single determinant
Method in brief: (§2)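 Clinical isolates from tigecycline phase 3 trials were received as frozen primary cultures. Serial isolates from one patient were riboprinted, and only the first of identical strains was kept. β-Lactamase genes were assigned by PCR. ESBL confirmation used Etest ESBL strips carrying ceftazidime or cefotaxime, alone and combined with clavulanic acid, following the strip maker's instructions.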

Proteus mirabilis [3] = test: Antimicrobial activity against Proteus mirabilis extended-spectrum beta-lactamase producing isolate by Etest; method in brief: as §1
Escherichia coli [4] = test: Antimicrobial activity against Escherichia coli expressing beta-lactamase AmpC by Etest; method in brief: as §2
Proteus mirabilis [5] = test: Antimicrobial activity against Proteus mirabilis expressing extended-spectrum beta-lactamase by Etest based on multiple determinants; method in brief: as §1
Klebsiella pneumoniae [6] = test: Antimicrobial activity against Klebsiella pneumoniae expressing extended-spectrum beta-lactamase and beta-lactamase AmpC by Etest; method in brief: as §2
Klebsiella pneumoniae [7] = test: Antimicrobial activity against Klebsiella pneumoniae expressing beta-lactamase SHV by Etest based on multiple determinants; method in brief: as §1
Escherichia coli [8] = test: Antimicrobial activity against Escherichia coli expressing beta-lactamase CTX by Etest based on multiple determinants; method in brief: as §2
Proteus mirabilis [9] = test: Antimicrobial activity against Proteus mirabilis expressing extended-spectrum beta-lactamase by Etest based on single determinant; method in brief: as §1
Klebsiella pneumoniae [10] = test: Antimicrobial activity against Klebsiella pneumoniae extended-spectrum beta-lactamase producing isolate by Etest; method in brief: as §1
Proteus mirabilis [11] = test: Antimicrobial activity against Proteus mirabilis expressing beta-lactamase AmpC by Etest; method in brief: as §1
Klebsiella pneumoniae [12] = test: Antimicrobial activity against Klebsiella pneumoniae expressing beta-lactamase SHV by Etest based on single determinant; method in brief: as §1
Escherichia coli [13] = test: Antimicrobial activity against Escherichia coli expressing beta-lactamase AmpC and extended-spectrum beta-lactamase by Etest; method in brief: as §2
Klebsiella pneumoniae [14] = test: Antimicrobial activity against Klebsiella pneumoniae expressing beta-lactamase CTX by Etest based on single determinant; method in brief: as §1
Escherichia coli [15] = test: Antimicrobial activity against Escherichia coli expressing beta-lactamase SHV by Etest; method in brief: as §2
Escherichia coli [16] = test: Antimicrobial activity against Escherichia coli expressing beta-lactamase CTX and SHV by Etest; method in brief: as §2
Klebsiella pneumoniae [17] = test: Antimicrobial activity against Klebsiella pneumoniae expressing beta-lactamase DHA by Etest; method in brief: as §2
Escherichia coli [18] = test: Antimicrobial activity against Escherichia coli extended-spectrum beta-lactamase producing isolate by Etest; method in brief: as §2
Klebsiella pneumoniae [19] = test: Antimicrobial activity against Klebsiella pneumoniae expressing beta-lactamase SHV and CTX by Etest; method in brief: as §1

Row | Compound | MIC50 (Klebsiella pneumoniae [1]) [mg/L] | MIC90 (Klebsiella pneumoniae [1]) [mg/L] | MIC50 (Escherichia coli [2]) [mg/L] | MIC90 (Escherichia coli [2]) [mg/L] | MIC50 (Proteus mirabilis [3]) [mg/L] | MIC90 (Proteus mirabilis [3]) [mg/L] | MIC (Proteus mirabilis [5]) [mg/L] | MIC (Klebsiella pneumoniae [6]) [mg/L] | MIC (Klebsiella pneumoniae [7]) [mg/L] | MIC50 (Escherichia coli [8]) [mg/L] | MIC90 (Escherichia coli [8]) [mg/L] | MIC (Proteus mirabilis [9]) [mg/L] | MIC50 (Klebsiella pneumoniae [10]) [mg/L] | MIC90 (Klebsiella pneumoniae [10]) [mg/L] | MIC (Proteus mirabilis [11]) [mg/L] | MIC50 (Klebsiella pneumoniae [12]) [mg/L] | MIC90 (Klebsiella pneumoniae [12]) [mg/L] | MIC50 (Escherichia coli [13]) [mg/L] | MIC90 (Escherichia coli [13]) [mg/L] | MIC50 (Klebsiella pneumoniae [14]) [mg/L] | also measured
1 | CO/N=C(\C(=O)N[C@@H]1C(=O)N2C(C(=O)[O-])=C(C[N+]3(C)CCCC3)CS[C@H]12)c1csc(N)n1 [CEFEPIME] | 16 (≈ 33.3 µM) | > 16 | 16 (≈ 33.3 µM) | > 16 | 2 (≈ 4.16 µM) | > 16 | 1 (≈ 2.08 µM) | 2 (≈ 4.16 µM) | 2 (≈ 4.16 µM) | 16 (≈ 33.3 µM) | > 16 | 1 (≈ 2.08 µM) | 8 (≈ 16.6 µM) | > 16 | 2 (≈ 4.16 µM) | ≤ 2 | > 16 | 16 (≈ 33.3 µM) | > 16 | 16 (≈ 33.3 µM) | MIC (Escherichia coli [4]): 2 mg/L (≈ 4.16 µM); MIC90 (Klebsiella pneumoniae [14]): > 16 mg/L; MIC (Escherichia coli [15]): 2 mg/L (≈ 4.16 µM); MIC50 (Escherichia coli [16]): 16 mg/L (≈ 33.3 µM); MIC90 (Escherichia coli [16]): > 16 mg/L
2 | CN(C)c1cc(NC(=O)CNC(C)(C)C)c(O)c2c1C[C@H]1C[C@H]3[C@H](N(C)C)C(O)=C(C(N)=O)C(=O)[C@@]3(O)C(O)=C1C2=O [TIGECYCLINE] | 0.5 (≈ 0.854 µM) | 1 (≈ 1.71 µM) | 0.25 (≈ 0.427 µM) | 0.5 (≈ 0.854 µM) | 2 (≈ 3.41 µM) | 16 (≈ 27.3 µM) | 0.5 (≈ 0.854 µM) | 0.5 (≈ 0.854 µM) | 0.5 (≈ 0.854 µM) | 0.5 (≈ 0.854 µM) | 0.5 (≈ 0.854 µM) | 2 (≈ 3.41 µM) | 0.5 (≈ 0.854 µM) | 2 (≈ 3.41 µM) | 2 (≈ 3.41 µM) | 0.5 (≈ 0.854 µM) | 1 (≈ 1.71 µM) | 0.25 (≈ 0.427 µM) | 0.5 (≈ 0.854 µM) | 1 (≈ 1.71 µM) | MIC (Escherichia coli [4]): 0.25 mg/L (≈ 0.427 µM); MIC (Klebsiella pneumoniae [17]): 0.5 mg/L (≈ 0.854 µM); MIC90 (Klebsiella pneumoniae [14]): 2 mg/L (≈ 3.41 µM); MIC (Escherichia coli [15]): 0.12 mg/L (≈ 0.205 µM); MIC50 (Escherichia coli [18]): 0.25 mg/L (≈ 0.427 µM); MIC90 (Escherichia coli [18]): 0.5 mg/L (≈ 0.854 µM); MIC (Escherichia coli [16]): 0.25 mg/L (≈ 0.427 µM); MIC50 (Escherichia coli [16]): 0.25 mg/L (≈ 0.427 µM); MIC90 (Escherichia coli [16]): 0.5 mg/L (≈ 0.854 µM); MIC50 (Klebsiella pneumoniae [19]): 0.5 mg/L (≈ 0.854 µM); MIC90 (Klebsiella pneumoniae [19]): 2 mg/L (≈ 3.41 µM)
3 | C[C@@H](O)[C@H]1C(=O)N2C(C(=O)O)=C(SCCNC=N)C[C@H]12 [IMIPENEM ANHYDROUS] | 0.25 (≈ 0.835 µM) | 0.5 (≈ 1.67 µM) | ≤ 0.12 | 0.25 (≈ 0.835 µM) | 2 (≈ 6.68 µM) | 4 (≈ 13.4 µM) | 2 (≈ 6.68 µM) | 0.06 (≈ 0.2 µM) | 0.12 (≈ 0.401 µM) | ≤ 0.12 | 0.25 (≈ 0.835 µM) | 0.5 (≈ 1.67 µM) | 0.25 (≈ 0.835 µM) | 1 (≈ 3.34 µM) | 1 (≈ 3.34 µM) | 0.25 (≈ 0.835 µM) | 1 (≈ 3.34 µM) | 0.25 (≈ 0.835 µM) | 0.5 (≈ 1.67 µM) | 0.25 (≈ 0.835 µM) | MIC (Escherichia coli [4]): 0.12 mg/L (≈ 0.401 µM); MIC (Klebsiella pneumoniae [17]): 0.5 mg/L (≈ 1.67 µM); MIC90 (Klebsiella pneumoniae [14]): 0.5 mg/L (≈ 1.67 µM); MIC50 (Escherichia coli [18]): ≤ 0.12 mg/L; MIC90 (Escherichia coli [18]): 0.25 mg/L (≈ 0.835 µM); MIC50 (Escherichia coli [16]): ≤ 0.12 mg/L; MIC90 (Escherichia coli [16]): 0.25 mg/L (≈ 0.835 µM); MIC50 (Klebsiella pneumoniae [19]): 0.25 mg/L (≈ 0.835 µM); MIC90 (Klebsiella pneumoniae [19]): 0.5 mg/L (≈ 1.67 µM)
4 | C[C@H]1COc2c(N3CCN(C)CC3)c(F)cc3c(=O)c(C(=O)O)cn1c23.C[C@H]1COc2c(N3CCN(C)CC3)c(F)cc3c(=O)c(C(=O)O)cn1c23.O [LEVOFLOXACIN] | 4 | 16 | 16 | > 16 | 8 | > 16 | 2 | 2 | 0.12 | > 16 | > 16 | 0.12 | 2 | > 16 | 4 | 0.5 | 16 | 16 | > 16 | 4 | MIC90 (Klebsiella pneumoniae [14]): > 16 mg/L; MIC50 (Escherichia coli [18]): 16 mg/L; MIC90 (Escherichia coli [18]): > 16 mg/L; MIC50 (Escherichia coli [16]): 16 mg/L; MIC90 (Escherichia coli [16]): > 16 mg/L; MIC50 (Klebsiella pneumoniae [19]): 0.5 mg/L; MIC90 (Klebsiella pneumoniae [19]): > 16 mg/L
